Laboratory results: ChEMBL document CHEMBL3997808 (J Med Chem, 2017)

Legend:
[1] = Half-life in cynomolgus monkey at 1.2 mg/kg, iv; assay type: ADME, organism-based, Macaca fascicularis; conditions: in vivo
[2] = Fraction unbound in rat blood; assay type: ADME, tissue-based
[3] = biological target: Voltage-gated inwardly rectifying potassium channel KCNH2 (Homo sapiens, UniProt Q12809); test: Inhibition of human ERG expressed in HEK293 cells; assay type: cell-based
Cytochrome P450 2C9 = Cytochrome P450 2C9 (Homo sapiens, UniProt P11712); test: Inhibition of recombinant human CYP2C9; assay type: ADME
[4] = Oral bioavailability in cynomolgus monkey at 1.9 mg/kg; assay type: ADME, organism-based, Macaca fascicularis; conditions: in vivo
Heart = test: Drug uptake in Han Wistar rat heart at 2 mg/kg, iv administered as 4 hrs infusion; assay type: ADME, organism-based; conditions: in vivo
How it was run: (§1)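 Rats received a 4 h iv infusion, after which terminal tissue samples were collected. Parent drug concentrations were measured in each tissue and compared with blood levels.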

[5] = Cmax in cynomolgus monkey at 1.9 mg/kg, po; assay type: ADME, organism-based, Macaca fascicularis; design: dose 1.9 mg/kg, route oral; conditions: in vivo
[6] = Drug metabolism in rat hepatocytes assessed as (S)-3-amino-5-methyl-2,3-dihydrobenzo[b][1,4]oxazepin-4(5H)-one formation at 10 uM measured up to 4 hrs; assay type: ADME, cell-based, Hepatocyte
How it was run: (§2)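 Compound at 10 μM was incubated with hepatocyte suspensions at 1 million cells/mL. Incubation ran at 37°C under 5% CO2:95% O2 for up to 4 h.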

[7] = Drug metabolism in human hepatocytes assessed as 5-(hydroxy(phenyl)methyl)-N-((S)-5-methyl-4-oxo-2,3,4,5-tetrahydrobenzo[b][1,4]oxazepin-3-yl)-1H-1,2,4-triazole-3-carboxamide formation at 10 uM measured up to 4 hrs; assay type: ADME, cell-based, Hepatocyte; how it was run: as §2
[8] = Stability in human microsomes measured up to 45 mins; assay type: ADME, Microsome; conditions: 0.75 h
[9] = AUC in rat at 2.1 mg/kg, po; assay type: ADME, organism-based; conditions: in vivo
[10] = AUC in cynomolgus monkey at 1.9 mg/kg, po; assay type: ADME, organism-based, Macaca fascicularis; conditions: in vivo
[11] = Drug metabolism in cynomolgus monkey hepatocytes assessed as glucuronide metabolite M553 formation at 10 uM measured up to 4 hrs; assay type: ADME, cell-based, Macaca fascicularis, Hepatocyte; how it was run: as §2
[12] = AUC (0 to infinity) in rat at 2 mg/kg, po; assay type: ADME, organism-based; design: dose 2 mg/kg, route oral, time infinity; conditions: in vivo
Rattus norvegicus = test: Toxicity in rat at 2 to 1000 mg/kg, po after 1 month; assay type: organism-based; conditions: in vivo, 730.5 h
[13] = biological target: T1, Receptor-interacting serine/threonine-protein kinase 1 (Mus musculus, UniProt Q60855); test: Displacement of (14-(2-{[3-({2-{[4-(cyanomethyl)phenyl]amino}-6-[(5-cyclopropyl-1H-pyrazol-3-yl)-amino]-4-pyrimidinyl}amino)propyl]amino}-2-oxoethyl)-16,16,18,18-tetramethyl-6,7,7a,8a,9,10,16,18-octahydrobenzo[2'',3'']indolizino-[8'',7'':5',6']pyrano[3',2':3,4]pyrido[1,2-a]indol-5-ium-2-sulfonate from mouse RIP1 (1 to 378 residues) expressed in baculovirus infected insect cells measured for 50 mins by fluorescence polarization assay
T1 sequence (Q60855 whole entry): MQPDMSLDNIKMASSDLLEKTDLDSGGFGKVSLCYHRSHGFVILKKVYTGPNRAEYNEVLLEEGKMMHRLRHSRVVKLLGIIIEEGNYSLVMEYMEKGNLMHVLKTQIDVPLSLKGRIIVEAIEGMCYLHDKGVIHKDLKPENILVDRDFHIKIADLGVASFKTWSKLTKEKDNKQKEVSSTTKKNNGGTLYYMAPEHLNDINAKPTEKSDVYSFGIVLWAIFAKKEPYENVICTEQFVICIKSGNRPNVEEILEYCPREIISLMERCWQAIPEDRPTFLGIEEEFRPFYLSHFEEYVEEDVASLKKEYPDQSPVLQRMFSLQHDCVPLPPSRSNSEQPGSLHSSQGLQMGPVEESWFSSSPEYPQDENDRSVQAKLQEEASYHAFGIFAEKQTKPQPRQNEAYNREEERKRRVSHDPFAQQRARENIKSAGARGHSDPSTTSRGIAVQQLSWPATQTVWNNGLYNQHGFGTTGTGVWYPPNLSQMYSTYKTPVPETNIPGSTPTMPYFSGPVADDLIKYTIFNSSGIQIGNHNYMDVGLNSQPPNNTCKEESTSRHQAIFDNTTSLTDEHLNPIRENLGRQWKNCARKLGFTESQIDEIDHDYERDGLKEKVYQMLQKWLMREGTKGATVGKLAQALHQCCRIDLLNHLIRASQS
How it was run: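 Competitive FP binding assay in which test compounds displace a fluorescently labeled ATP-competitive ligand from RIP1.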

[14] = Drug metabolism in cynomolgus monkey hepatocytes assessed as 5-(hydroxy(phenyl)methyl)-N-((S)-5-methyl-4-oxo-2,3,4,5-tetrahydrobenzo[b][1,4]oxazepin-3-yl)-1H-1,2,4-triazole-3-carboxamide formation at 10 uM measured up to 4 hrs; assay type: ADME, cell-based, Macaca fascicularis, Hepatocyte; how it was run: as §2
[15] = Drug metabolism in rat hepatocytes assessed as 5-(hydroxy(phenyl)methyl)-N-((S)-5-methyl-4-oxo-2,3,4,5-tetrahydrobenzo[b][1,4]oxazepin-3-yl)-1H-1,2,4-triazole-3-carboxamide formation at 10 uM measured up to 4 hrs; assay type: ADME, cell-based, Hepatocyte; how it was run: as §2
[16] = Drug metabolism in human hepatocytes assessed as glucuronide metabolite M553 formation at 10 uM measured up to 4 hrs; assay type: ADME, cell-based, Hepatocyte; how it was run: as §2
Colon = test: Drug uptake in Han Wistar rat colon at 2 mg/kg, iv administered as 4 hrs infusion; assay type: ADME, organism-based; conditions: in vivo; how it was run: as §1
[17] = Fraction unbound in cynomolgus monkey blood; assay type: ADME, tissue-based, Macaca fascicularis
[18] = Cmax in rat at 2.1 mg/kg, po; assay type: ADME, organism-based; design: dose 2.1 mg/kg, route oral; conditions: in vivo
[19] = biological target: T2, Nuclear receptor subfamily 1 group I member 2 (Homo sapiens, UniProt O75469); test: Activation of human PXR; assay type: ADME
T2 sequence (O75469 whole entry): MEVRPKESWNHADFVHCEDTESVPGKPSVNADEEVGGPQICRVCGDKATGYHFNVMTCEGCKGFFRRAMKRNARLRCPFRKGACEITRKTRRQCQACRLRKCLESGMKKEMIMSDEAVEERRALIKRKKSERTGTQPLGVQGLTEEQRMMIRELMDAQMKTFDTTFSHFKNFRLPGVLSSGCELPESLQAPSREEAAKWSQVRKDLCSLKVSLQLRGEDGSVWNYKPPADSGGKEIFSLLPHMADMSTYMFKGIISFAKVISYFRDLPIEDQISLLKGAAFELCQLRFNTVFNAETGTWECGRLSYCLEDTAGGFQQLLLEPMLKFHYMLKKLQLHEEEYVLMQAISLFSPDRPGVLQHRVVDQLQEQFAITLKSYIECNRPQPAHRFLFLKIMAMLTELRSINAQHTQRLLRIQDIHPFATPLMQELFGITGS

[20] = Drug metabolism in human hepatocytes assessed as (S)-5-benzyl-N-(4-oxo-2,3,4,5-tetrahydrobenzo[b][1,4]oxazepin-3-yl)-1H-1,2,4-triazole-3-carboxamide formation at 10 uM measured up to 4 hrs; assay type: ADME, cell-based, Hepatocyte; how it was run: as §2
[21] = Drug metabolism in cynomolgus monkey hepatocytes assessed as glucuronide metabolite M569 formation at 10 uM measured up to 4 hrs; assay type: ADME, cell-based, Macaca fascicularis, Hepatocyte; how it was run: as §2
[22] = Drug metabolism in rat hepatocytes assessed as glucuronide metabolite M553 formation at 10 uM measured up to 4 hrs; assay type: ADME, cell-based, Hepatocyte; how it was run: as §2
[23] = Drug metabolism in rat hepatocytes assessed as glucuronide metabolite M569 formation at 10 uM measured up to 4 hrs; assay type: ADME, cell-based, Hepatocyte; how it was run: as §2
[24] = Tmax in rat at 2.1 mg/kg, po; assay type: ADME, organism-based; conditions: in vivo

Chain of Voltage-gated inwardly rectifying potassium channel KCNH2 (Q12809 whole entry): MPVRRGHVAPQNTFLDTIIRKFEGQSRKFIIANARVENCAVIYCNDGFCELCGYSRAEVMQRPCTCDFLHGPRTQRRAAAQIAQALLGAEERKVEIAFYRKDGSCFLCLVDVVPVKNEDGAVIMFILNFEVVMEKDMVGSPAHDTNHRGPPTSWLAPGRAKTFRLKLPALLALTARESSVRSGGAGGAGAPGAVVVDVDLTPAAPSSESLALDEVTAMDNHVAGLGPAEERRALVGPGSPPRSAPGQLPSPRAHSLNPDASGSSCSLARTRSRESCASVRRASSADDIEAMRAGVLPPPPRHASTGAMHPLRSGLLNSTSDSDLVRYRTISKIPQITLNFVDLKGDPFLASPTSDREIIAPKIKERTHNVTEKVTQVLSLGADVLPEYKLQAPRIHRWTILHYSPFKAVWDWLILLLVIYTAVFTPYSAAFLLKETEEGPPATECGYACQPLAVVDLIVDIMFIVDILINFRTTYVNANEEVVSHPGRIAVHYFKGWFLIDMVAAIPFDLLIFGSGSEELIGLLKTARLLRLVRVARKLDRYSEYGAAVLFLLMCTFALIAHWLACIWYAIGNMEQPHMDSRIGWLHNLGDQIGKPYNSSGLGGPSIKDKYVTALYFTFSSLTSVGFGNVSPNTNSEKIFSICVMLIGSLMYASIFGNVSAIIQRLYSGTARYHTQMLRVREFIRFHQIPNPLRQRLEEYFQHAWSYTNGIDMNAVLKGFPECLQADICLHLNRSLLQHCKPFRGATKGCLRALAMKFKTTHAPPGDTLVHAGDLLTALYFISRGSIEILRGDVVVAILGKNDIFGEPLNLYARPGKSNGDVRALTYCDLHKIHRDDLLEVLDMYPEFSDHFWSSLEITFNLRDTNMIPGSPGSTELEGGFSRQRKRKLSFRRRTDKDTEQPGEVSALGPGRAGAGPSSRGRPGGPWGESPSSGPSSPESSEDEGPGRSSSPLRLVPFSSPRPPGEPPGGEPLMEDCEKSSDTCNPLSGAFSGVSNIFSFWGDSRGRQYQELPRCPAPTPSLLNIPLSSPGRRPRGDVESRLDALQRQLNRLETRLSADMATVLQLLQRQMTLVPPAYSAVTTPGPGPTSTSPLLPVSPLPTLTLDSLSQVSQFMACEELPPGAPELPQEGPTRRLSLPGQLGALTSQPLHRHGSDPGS
Chain of Cytochrome P450 2C9 (P11712 whole entry): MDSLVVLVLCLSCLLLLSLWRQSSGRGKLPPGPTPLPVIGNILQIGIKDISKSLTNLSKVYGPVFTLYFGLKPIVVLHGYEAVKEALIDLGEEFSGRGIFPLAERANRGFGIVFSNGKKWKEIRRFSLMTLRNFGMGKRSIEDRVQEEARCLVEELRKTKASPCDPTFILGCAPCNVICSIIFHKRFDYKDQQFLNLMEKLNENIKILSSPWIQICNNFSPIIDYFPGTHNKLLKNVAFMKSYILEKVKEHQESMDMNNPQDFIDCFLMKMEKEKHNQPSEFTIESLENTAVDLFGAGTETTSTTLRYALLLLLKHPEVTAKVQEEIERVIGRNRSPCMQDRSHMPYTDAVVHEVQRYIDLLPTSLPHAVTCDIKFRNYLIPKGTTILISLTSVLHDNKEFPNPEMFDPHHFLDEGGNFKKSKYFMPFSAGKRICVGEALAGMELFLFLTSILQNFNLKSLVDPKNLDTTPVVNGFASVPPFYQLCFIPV

Question: Which results are given for `CN1C(=O)[C@@H](NC(=O)c2nnc(Cc3ccccc3)[nH]2)COc2ccccc21` [GSK2982772]?
Answer: half-life [1]: 6.5 h; fraction unbound [2]: 0.042; IC50 [3]: 195 µM; IC50 (Cytochrome P450 2C9): 25 µM; bioavailability [4]: 86%; Drug uptake (Heart): Active; Cmax [5]: 720 ng/mL; Drug metabolism [6]: Metabolite_Detected; Drug metabolism [7]: Metabolite_Detected; Stability [8]: Stable; AUC [9]: 2300 ng·h/mL; AUC [10]: 2900 ng·h/mL; Drug metabolism [11]: Metabolite_Detected; AUC(0-inf) [12]: 2300 ng·h/mL; Activity (Rattus norvegicus): Non-Toxic; IC50 [13]: 2.5 µM; Drug metabolism [14]: Metabolite_Detected; Drug metabolism [15]: Metabolite_Detected; Drug metabolism [16]: Metabolite_Detected; Drug uptake (Colon): Active; fraction unbound [17]: 0.11; Cmax [18]: 810 ng/mL; EC50 [19]: 13 µM; Drug metabolism [20]: Metabolite_Detected; Drug metabolism [21]: Metabolite_Detected; Drug metabolism [22]: Metabolite_Detected; Drug metabolism [23]: Metabolite_Detected; Tmax [24]: 0.25 h
